Only some compounds are listed: those with a hit (about 3.9% of all), similar ones and a draw of the others.
Jurkat NFkB inh: inhibitors of induced NF-kB luciferase reporter, primary screen, TCR NF-kB activation inhibitor project, cell-based, luminescence, uHTS | Jurkat, PMA/ionomycin-induced NF-kB luciferase reporter | inhibition, % at 4 µM | hit rate 0.53% among 330,000 | AID 435003, 2010; in the data active = inhibition above about 50%
697 NFkB inh: inhibitors of PMA/ionomycin-induced NF-kB reporter, 697 cells, primary screen, B-cell NF-kB inhibitor project, cell-based, luminescence, uHTS; 697 B-cell NF-kB luciferase reporter, 16 h; inhibition, % at 4 µM; hit rate 0.33% among 330,000; in the data active = inhibition above about 35%
Gli-Sufu block: Gli-Sufu pathway antagonists, primary screen, luciferase luminescence, Sufu-KO-LIGHT cells, uHTS; inhibition, % at 5 µM; hit rate 0.74% among 340,000; Sufu-KO-LIGHT fibroblasts, Gli luciferase reporter luminescence; AID 588413, 2011;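 active = inhibition above about 55%, limit read from the data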;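 also: 0% = DMSO-treated cells and 100% = wells with medium but no cells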
CHOP inh: inhibitors of CHOP promoter induction, primary screen, cell-based, unfolded protein response, luciferase reporter | CHO-K1 CHOP-promoter luciferase, tunicamycin-induced, 15-18 h | inhibition, % at 10 µM | hit rate 3.8% among 220,000;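 active = compounds that reduced the stress-induced luciferase reporter signal by more than about 70% of percent inhibition, limit read from the data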;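 also: 0% = tunicamycin plus vehicle and 100% = wells without tunicamycin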
UPR CHOP act: activators of apoptotic CHOP UPR arm, primary screen, cell-based, CHO-CHOP luciferase reporter, luminescence, uHTS | UPR activation; percent of tunicamycin response over DMSO baseline | activation, % at 10 µM | hit rate 0.34% among 330,000 | AID 449763, 2010;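 active = at 10 µM dose, activation of 40% or more, normalized to positive control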;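 also: 100% = tunicamycin at 10 µg/mL and 0% = DMSO alone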
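Assay system: CHO cells with stable CHOP pathway luciferase reporter; Buffer or medium: F12 plus 10% serum; Times: 16-18 h cell attachment, then 6 h compound exposure, 37 °C; Signal: luciferase luminescence; Read-out basis: percent activation relative to tunicamycin control; Control set: tunicamycin high control, DMSO low control.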
UPR XBP1 act: activators of adaptive XBP1 UPR arm, primary screen, cell-based, CHO-XBP1 luciferase reporter, luminescence, uHTS; hit rate 0.33% among 330,000; activation, % at 20 µM; AID 463104, 2010; IRE1-XBP1 UPR activation; percent of tunicamycin response, DMSO as zero;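 active = versus positive control, 20 µM dose yields 30% or more activation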;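 also: 100% = tunicamycin at 10 µg/mL and 0% = DMSO only wells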
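Material – CHO cell line with stable XBP1 luciferase reporter · Buffer or medium – F12 plus 10% FBS · Compound – single point, 20 µM final compound, 1% DMSO · Schedule – 16-18 h cell attachment at 37 °C, then 6 h compound exposure · Signal – Steady-Glo luminescence read · Benchmarks – high control tunicamycin 10 µg/mL final, low control DMSO vehicle only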
Gli-Sufu confirm: Gli-SUFU pathway antagonists, confirmation, single concentration, luciferase luminescence, Sufu-KO-LIGHT cells. inhibition, % at 5 µM. shares compounds with Gli-Sufu block. Gli luciferase reporter. hit rate 40% among 2,500. AID 602428, 2012;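 active = mean inhibition at 5 µM reaching about 45%, limit read from the data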;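 also: plate controls were DMSO-treated cells for no effect and wells lacking cells for full effect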
SufuKO cytotox: cytotoxicity in Sufu-KO-LIGHT cells, confirmation, cytotoxicity control for Gli-SUFU antagonist project, cell-based, ATP luminescence, single concentration | shares compounds with Gli-Sufu block | cytotoxicity, % at 5 µM | hit rate 32% among 2,500;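 active = mean cytotoxicity at 5 µM above about 25%, limit read from the data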;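 also: cells exposed to compound overnight for roughly 16 to 18 hours; plate controls were DMSO wells with cells for no effect and medium without cells for full effect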
Wnt3a counter: Wnt3a reporter signal inhibition, confirmation, counter-screen for Gli-SUFU antagonist project, Wnt-LIGHT cells, luminescence, single concentration; shares compounds with Gli-Sufu block; Wnt3a-driven luciferase reporter; inhibition, % at 6.25 µM; hit rate 20% among 2,500; AID 651995, 2013;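 active = mean inhibition above about 25%, limit read from the data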
An asterisk follows results filed as active; . = no result given.

SMILES | Jurkat NFkB inh | 697 NFkB inh | Gli-Sufu block | CHOP inh | UPR CHOP act | UPR XBP1 act | Gli-Sufu confirm | SufuKO cytotox | Wnt3a counter
Cc1ccc(S(=O)(=O)NCC(=O)N2CCOCCOCCOCC2)cc1 | -17 | 6 | 2 | . | -3 | -1 | . | . | .
Cn1c(=O)[nH]c(=O)c2c1ncn2CCN1CCOCC1 | 12 | -5 | 92* | 2 | -1 | -2 | 14 | 13 | 9
O=C(CCNC(=O)C1CCN(S(=O)(=O)c2ccc(F)cc2)CC1)NCc1ccc(Cl)cc1 | -9 | 15 | 61* | . | -2 | -3 | 13 | 11 | -10
O=C1NC(=Nc2ccccc2Cl)S/C1=C\c1ccc(C(=O)O)cc1 | -2 | 1 | 4 | . | 1 | 1 | . | . | .
CCN(CCCNC(=O)CN1C(=O)COc2ccccc21)c1ccccc1 | 1 | -28 | 4 | -2 | -2 | -3 | . | . | .
Cn1c(N)c(C(=O)COC(=O)C2(c3cccc(F)c3)CCCC2)c(=O)n(C)c1=O | 10 | -8 | 99* | 65 | 0 | -5 | 15 | 2 | -7
COc1ccc(C(CCN(Cc2ccc(OC)c(OC)c2)C(C)=O)c2ccccc2)cc1 (stereo not drawn) | 8 | -18 | 57* | 2 | -3 | -3 | 23 | 23 | 12
CC1Cc2cc(S(=O)(=O)N3CCC(C(=O)N4CCN(c5ccccc5F)CC4)CC3)ccc2N1C(=O)C1CC1 (stereo not drawn) | 7 | 2 | 54 | . | 10 | -2 | 62* | 24 | 5
Cc1cc(NC(=O)c2noc3c2CCc2ccccc2-3)no1 | -48 | -31 | -49 | 19 | 6 | 2 | . | . | .
CCC1=C(CC2NCCc3ccccc32)CC2c3cc(OC)c(OC)cc3CCN2C1 (stereo not drawn) | . | . | 53 | . | . | . | 60* | 5 | 85*
COc1cc(/C=C2/NC(=O)N(Cc3ccccc3F)C2=O)ccc1O | 11 | -28 | 71* | 13 | 1 | -2 | 54* | 22 | 37*
Nc1ccc(N2CCN(c3ccc(F)cc3)CC2)cc1 | 29 | 6 | 35 | -15 | -1 | 2 | . | . | .
Cc1ccc(NC(=O)COC(=O)CCc2c[nH]c3ccccc23)c(C)c1 | 11 | 13 | 7 | . | -1 | -1 | . | . | .
Cc1nn(Cc2ccccc2)c(C)c1NC(=O)CCCn1nc([N+](=O)[O-])c(Cl)c1C | 7 | 12 | 54 | -17 | 2 | -2 | 16 | 13 | -31
CN(C(=O)COn1nnc2ccc(Cl)cc21)C1CCS(=O)(=O)C1 (stereo not drawn) | -3 | 4 | 1 | . | -1 | -1 | . | . | .
Cc1cc(=O)oc2cc(OCC(O)CN3CCc4ccccc4C3)ccc12 (stereo not drawn) | -5 | 14 | 95* | 5 | 0 | -9 | 11 | 14 | -44
O=c1[nH]cc(S(=O)(=O)Nc2ccc3c(c2)OCO3)c(=O)[nH]1 | -1 | -4 | -11 | . | 3 | -2 | . | . | .
COC(=O)c1ccc(NC(=O)CNC(=O)C2CCCCC2)cc1 | -19 | -6 | 94* | 33 | 0 | 1 | 5 | -4 | -11
Cc1cccc(N2C(=O)CC(N3CCC(c4nc5ccccc5[nH]4)CC3)C2=O)c1 (stereo not drawn) | 9 | 18 | -29 | 5 | -1 | 5 | . | . | .
S=c1[nH]nc(CSCc2ccccc2Cl)n1C1CCCCC1 | . | . | 52 | 61 | . | . | 30 | 20 | 0
CCCc1sc(N/N=C/c2ccccn2)nc1-c1ccc(Br)cc1 | -49 | -89 | 64* | 61 | 18 | 8 | 80* | 13 | 88*
CCOc1ccccc1-c1cc(C(=O)N/N=C/c2cccnc2)c2ccccc2n1 | -5 | 22 | 4 | . | 1 | 1 | . | . | .
Cc1ccc(Cn2nnc3c(=O)[nH]c(C4CCN(S(=O)(=O)c5ccccc5F)CC4)nc32)cc1 | 21 | 14 | 51 | . | 2 | -1 | 13 | 2 | -9
O=C(Cn1ccc2cc(S(=O)(=O)N3CCCC3)ccc21)NCCc1ccccc1 | 12 | 0 | 57* | . | -1 | 1 | 26 | 6 | -17
COc1ccccc1C(CNC(=O)C1CC(=O)N(Cc2ccccc2)C1)N1CCCC1 (stereo not drawn) | -6 | 7 | -2 | . | -2 | 0 | . | . | .
SMILES | Jurkat NFkB inh | 697 NFkB inh | Gli-Sufu block | CHOP inh | UPR CHOP act | UPR XBP1 act | Gli-Sufu confirm | SufuKO cytotox | Wnt3a counter
O=C(Nc1ccccc1F)c1coc(=O)c(Br)c1 | 4 | -5 | 10 | -25 | 3 | 14 | . | . | .
O=C(Nc1ccc(Cl)cc1)Nc1nnc(-c2ccncc2)s1 | . | . | 74* | 87* | . | . | 72* | 25* | 70*
CCOC(=O)/C=C1/N(C)c2ccccc2C1(C)C | 0 | -1 | -3 | 26 | 0 | -2 | . | . | .
COc1ccc2[nH]c(C)c(CCNC(=S)Nc3ccccc3C)c2c1 | -15 | -3 | 69* | 8 | 0 | -4 | 15 | 9 | -12
CC(=O)c1cnc(N2CCCCC2)nc1C | -2 | -10 | 56* | 19 | 2 | 2 | 5 | 29* | 0
CC(=O)Nc1ccc(S(=O)(=O)N2CCC(C(N)=O)(N3CCCCC3)CC2)cc1 | -14 | -1 | 55* | . | -1 | 1 | 30 | -1 | 14
CC1Cn2c(CCc3ccccc3)nnc2S1 (stereo not drawn) | 15 | 3 | 54 | 2 | 0 | -1 | 19 | 2 | -7
Cc1ccc(-c2nnc(N3CCC(C)CC3)c3ccccc23)cc1C | 6 | 6 | 55 | 90* | 2 | 7 | 21 | 3 | 27*
COCCNC(=S)N(CCc1c(C)[nH]c2ccccc12)Cc1cccnc1 | -25 | -14 | 12 | . | -1 | -4 | . | . | .
O=C(NCCN1CCOCC1)c1cccc(S(=O)(=O)N(Cc2ccccc2)c2ccccc2)c1 | 5 | 27 | -1 | . | 4 | -1 | . | . | .
O=C(CCC(=O)N1CCN(S(=O)(=O)c2ccc3ccccc3c2)CC1)NCC(F)(F)F | -6 | 11 | -5 | . | 1 | 1 | . | . | .
